This note sets out measurements from ChEMBL document CHEMBL3739412, “Addressing cytotoxicity of 1,4-biphenyl amide derivatives: Discovery of new potent and selective 17β-hydroxysteroid dehydrogenase type 2 inhibitors” (Bioorg Med Chem Lett, 2016).

Series [1] has as its target T1, 17-beta-hydroxysteroid dehydrogenase type 1 (Homo sapiens) (UniProt P14061).
T1 sequence (whole entry): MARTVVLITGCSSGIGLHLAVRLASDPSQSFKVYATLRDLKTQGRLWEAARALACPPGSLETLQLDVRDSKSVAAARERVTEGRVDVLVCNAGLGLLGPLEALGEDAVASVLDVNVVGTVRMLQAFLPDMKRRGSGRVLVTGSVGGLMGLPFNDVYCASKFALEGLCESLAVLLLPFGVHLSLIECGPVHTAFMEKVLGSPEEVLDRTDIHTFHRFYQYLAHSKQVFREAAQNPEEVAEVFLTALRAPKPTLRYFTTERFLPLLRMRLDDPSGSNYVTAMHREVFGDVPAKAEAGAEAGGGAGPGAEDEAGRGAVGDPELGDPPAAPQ
Description: Inhibition of 17beta-HSD1 in human placental cytosolic fraction using E1/NADH as substrate/cofactor at 1 uM after 10 mins by HPLC analysis. In short, it runs like this: (§1)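 Enzyme source is human placenta, cytosolic fraction. Substrate is estrone (E1) at 500 nM, with NADH as cofactor. Values are the mean of at least two determinations, with standard deviation below 20%.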

The target in series [2] is T2, 17-beta-hydroxysteroid dehydrogenase type 2 (Homo sapiens) (UniProt P37059).
T2 sequence (whole entry): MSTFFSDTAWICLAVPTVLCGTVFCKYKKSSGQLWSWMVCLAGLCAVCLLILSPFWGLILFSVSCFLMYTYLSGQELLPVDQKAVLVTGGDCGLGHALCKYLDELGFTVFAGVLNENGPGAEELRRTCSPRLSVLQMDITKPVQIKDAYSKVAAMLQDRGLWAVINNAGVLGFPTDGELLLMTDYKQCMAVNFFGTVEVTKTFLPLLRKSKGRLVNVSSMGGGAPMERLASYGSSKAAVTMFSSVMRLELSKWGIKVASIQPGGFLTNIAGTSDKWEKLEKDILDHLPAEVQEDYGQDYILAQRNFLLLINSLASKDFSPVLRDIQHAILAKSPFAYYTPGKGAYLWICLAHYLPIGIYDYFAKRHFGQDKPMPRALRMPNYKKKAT
The experiment in a line: Inhibition of 17beta-HSD2 in human placental microsomal fraction using E2/NAD+ as substrate/cofactor at 1 uM after 20 mins by HPLC analysis. The following applies: Placenta. The procedure, abridged:
(§2)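 Enzyme source is human placenta, microsomal fraction. Substrate is estradiol (E2) at 500 nM, with NAD+ as cofactor. Values are the mean of at least two determinations, with standard deviation below 20%.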

Series [3] addresses T3, 17-beta-hydroxysteroid dehydrogenase type 1 (Homo sapiens, UniProt P14061).
T3 sequence (P14061 whole entry): T1 sequence (whole entry)
The experiment in a line: Inhibition of 17beta-HSD1 in human placental cytosolic fraction using E1/NADH as substrate/cofactor after 10 mins by HPLC analysis. The procedure, abridged:
as §1

Series [4] is described as follows: Half life in human liver S9 fraction at 1 uM after 5 to 60 mins by LC-MS/MS analysis. It counts as ADME, subcellular.
Another series is filed under the species Homo sapiens. Description: Selectivity ratio of IC50 for 17beta-HSD1 in human placental cytosolic fraction to IC50 for 17beta-HSD2 in human placental microsomal fraction.
Series [5] can be described thus: Cytotoxicity against HEK293 cells assessed as cell viability at 6.25 uM after 66 hrs by MTT assay. It counts as cell-based. The following applies: human, read-out: Activity.
The nature of series [6]: Cytotoxicity against HEK293 cells assessed as cell viability after 66 hrs by MTT assay. It counts as cell-based. Conditions: human, read-out: LD50.
The target in series [7] is T4, 17-beta-hydroxysteroid dehydrogenase type 2 (Homo sapiens, UniProt P37059).
T4 sequence (P37059 whole entry): T2 sequence (whole entry)
The experiment in a line: Inhibition of 17beta-HSD2 in human placental microsomal fraction using E2/NAD+ as substrate/cofactor after 20 mins by HPLC analysis. More on the design: species or system Placenta. The procedure, abridged:
as §2

Calls of active or inactive are those of the source. The rule behind the calls is not given here.

For `COc1cccc(C(=O)N2CCN(c3ccccc3)CC2)c1`, the inhibition entry in series [1] was “inactive”. Moreover, the inhibition in series [2] amounted to 14%.

As to `COc1cccc(N(C)C(=O)c2ccc(Oc3ccc(Cl)cc3)cc2)c1`, the figures for the inhibition in series [1] and in series [2] were 13% and 51%, respectively.

For the compound `Cc1ccc(N2CCN(C(=O)c3cccc(O)c3)CC2)cc1`, the inhibition result in series [1] and in series [2] was “inactive” in each case.

On to `CN(C(=O)c1ccc(Oc2ccc(O)cc2)cc1)c1cccc(O)c1`, for which, in series [1], the inhibition entry was “inactive”. For the same compound, the IC50 entry in series [3] is recorded as “Not Active”. This compound had an inhibition in series [2] of 43%.

With `COc1cccc(N(C)C(=O)c2ccc(Oc3ccc([N+](=O)[O-])cc3)cc2)c1`, the inhibition entry in series [1] is “inactive”. The IC50 result in series [3] is “Not Active”. For the same compound, the inhibition in series [2] worked out at 43%.

On to `Cc1cccc(N2CCN(C(=O)c3cccc(O)c3)CC2)c1`, for which the inhibition result in series [1] was “inactive”. In addition, the inhibition in series [2] stood at 16%.

Turning to `O=S(=O)(c1cccc(O)c1)N1CCN(c2ccc(F)c(O)c2)CC1`, the inhibition entry in series [1] is “inactive”. In series [2], this compound yielded an inhibition of 48%.

On to `COc1cccc(C(=O)N2CCN(c3cccc(OC)c3)CC2)c1`, for which the inhibition entry in series [1] and in series [2] was “inactive” in each case.

For the compound `Cc1cccc(N(C)C(=O)c2ccc(Oc3ccccc3C)cc2)c1`, the inhibition result in series [1] is “inactive”. In addition, the IC50 entry in series [3] is “Not Active”. Besides, the inhibition in series [2] was found to be 55%.

Consider `COc1cccc(N(C)C(=O)c2ccc(-c3ccc(C)c(C)c3)cc2)c1`, for which, in series [4], the half-life at 1 µM worked out at 1.78 h. In addition, the Ratio IC50 in the series filed under Homo sapiens is 44. For the same compound, the inhibition in series [2] was 75%. Also, in series [5], the viability at 66 h, 6.25 µM was determined as 34%. For the same compound, the CC50 at 66 h in series [6] was less than 6.25 µM.

As to `COc1cccc(N(C)C(=O)C2CCC(c3ccc(Cl)cc3)CC2)c1` (stereo unspecified), the results for the concentration for half-maximal inhibition (IC50) in series [7] and in series [3] (read-out: IC50) were 0.29 µM and 60.1 µM, respectively. Further, the Ratio IC50 in the series listed under Homo sapiens was 209. The CC50 at 66 h in series [6] is greater than 12.5 µM.

Consider `Cc1ccc(Oc2ccc(C(=O)N(C)c3cccc(C)c3)cc2)cc1`, for which the values for the IC50 in series [7] and in series [3] (read-out: IC50) were 0.16 µM and 26.3 µM, respectively. In addition, the Ratio IC50 in the series listed under Homo sapiens turned out to be 168. Also, the CC50 at 66 h in series [6] came to 25 µM.

Consider `COc1cccc(S(=O)(=O)N2CCN(c3cccc(C)c3)CC2)c1`, for which the inhibition entry in series [1] was “inactive”. The same compound yielded an inhibition in series [2] of 16%.

`COc1ccc(Oc2ccc(C(=O)N(C)c3cccc(OC)c3)cc2)cc1`: the values for the IC50 in series [7] and in series [3] (read-out: IC50) were 0.31 µM and 9.6 µM, respectively. Besides, in the series filed under Homo sapiens, the Ratio IC50 was determined as 31. Further, the CC50 at 66 h in series [6] was 25 µM.

With `COc1cccc(C(=O)N2CCN(c3cccc(C)c3)CC2)c1`, the inhibition entry in series [1] and in series [2] was “inactive” in each case.

On to `O=S(=O)(c1cccc(O)c1)N1CCN(c2cccc(O)c2)CC1`, for which the inhibition result in series [1] is “inactive”. This compound yielded an inhibition in series [2] of 25%.

With `COc1cccc(S(=O)(=O)N2CCN(c3ccc(F)c(OC)c3)CC2)c1`, the inhibition result in series [1] is “inactive”. In series [2], the inhibition is 15%.

For the compound `COc1cccc(C(=O)N2CCN(c3ccc(C)cc3)CC2)c1`, in series [1], the inhibition entry is “inactive”. This compound had an inhibition in series [2] of 16%.

Regarding `Cc1cccc(Oc2ccc(C(=O)N(C)c3cccc(C)c3)cc2)c1`, the IC50 in series [7] came out at 0.3 µM; in series [3] (read-out: IC50), 16.1 µM. Besides, in the series filed under Homo sapiens, the Ratio IC50 came out at 54. Moreover, the CC50 at 66 h in series [6] was 25 µM.

Regarding `O=C(c1cccc(O)c1)N1CCN(c2ccccc2)CC1`, the inhibition entry in series [1] was “inactive”. For the same compound, the inhibition in series [2] came to 27%.

With `Cc1cccc(N(C)C(=O)c2ccc(Oc3ccccc3)cc2)c1`, the inhibition entry in series [1] was “inactive”. The 50% inhibitory concentration (IC50) result in series [3] was “Not Active”. This compound returned an inhibition in series [2] of 59%.

Consider `Cc1cccc(N2CCN(S(=O)(=O)c3cccc(O)c3)CC2)c1`, for which the inhibition entry in series [1] is “inactive”. Further, in series [2], the inhibition stood at 27%.

For the compound `COc1cccc(N2CCN(S(=O)(=O)c3cccc(OC)c3)CC2)c1`, the inhibition entry in series [1] and in series [2] was “inactive” in each case.
